Measured values published in ChEMBL document CHEMBL1124329, “Synthesis of novel bifunctional chelators and their use in preparing monoclonal antibody conjugates for tumor targeting” (J Med Chem, 1989).
Values joined by “and” are separate entries in the source; they are usually repeats but may differ in a detail not shown here. Identical values can stand only once.

Assays:
Conditions in all cases: in vivo, iv
Mus musculus [1] = assay: Biodistribution of labeled B72.3-chelator conjugatec in Nude mice bearing LS174T tumor (Ag+), administered intravenously expressed as % of injected dose of indium-111 per gram of tissue; format: ADME, organism-based
Mus musculus [2] = assay: Biodistribution of labeled B72.3-chelator conjugate(EDTA isothiocynates) in Nude mice bearing LS174T tumors, in spleen, administered intravenously expressed as % of injected dose of indium-111 per gram of tissue; format: ADME, organism-based
Outline: (§1)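 Female athymic nu/nu mice (BALB/c background) were given 5×10^6 A375 melanoma cells (antigen-negative) s.c. in the left flank, then 14 days later 1.25×10^6 LS174T colorectal cells (antigen-positive) in the right flank. After a further 7–14 days, with tumors at 100–500 mg, mice were randomized and given 2.0 μg indium-111-labeled B72.3 conjugate in saline i.v. by tail vein. At 48 h, tissues were weighed and gamma-counted, and activity was expressed as % of counted injectate per gram.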

Mus musculus [3] = assay: Biodistribution of labeled B72.3-chelator conjugate(EDTA isothiocynates) in nude mice bearing LS174T tumors, in kidney, administered intravenously expressed as % of injected dose of indium-111 per gram of tissue; format: ADME, organism-based; outline: as §1
Mus musculus [4] = assay: Biodistribution of labeled B72.3-chelator conjugate(EDTA isothiocynates) in Nude mice bearing LS174T tumors, in lungs, administered intravenously expressed as % of injected dose of indium-111 per gram of tissue; format: ADME, organism-based, Lung; outline: as §1
Mus musculus [5] = assay: Biodistribution of labeled B72.3-chelator conjugate(EDTA isothiocynates) in Nude mice bearing LS174T tumors, in liver, administered intravenously expressed as % of injected dose of indium-111 per gram of tissue; format: ADME, organism-based; outline: as §1
Mus musculus [6] = assay: Biodistribution of labeled B72.3-chelator conjugate (EDTA isothiocynates) in Nude mice bearing LS174T tumors, in blood, administered intravenously expressed as % of injected dose of indium-111 per gram of tissue; format: ADME, organism-based; outline: as §1
Mus musculus [7] = assay: Biodistribution of labeled B72.3-chelator conjugate(DTPA isothiocynates) in Nude mice bearing LS174T tumors, in lungs, administered intravenously expressed as % of injected dose of indium-111 per gram of tissue; format: ADME, organism-based, Lung; outline: as §1
Mus musculus [8] = assay: Biodistribution of labeled B72.3-chelator conjugate(DTPA isothiocynates) in Nude mice bearing LS174T tumor (Ag+), administered intravenously expressed as % of injected dose of indium-111 per gram of tissue; format: ADME, organism-based; outline: as §1
Mus musculus [9] = assay: Biodistribution of labeled B72.3-chelator conjugate(DTPA isothiocynates) in Nude mice bearing LS174T tumors, in spleen, administered intravenously expressed as % of injected dose of indium-111 per gram of tissue; format: ADME, organism-based; outline: as §1
Mus musculus [10] = assay: Biodistribution of labeled B72.3-chelator conjugate(DTPA isothiocynates) in Nude mice bearing LS174T tumors, in liver, administered intravenously expressed as % of injected dose of indium-111 per gram of tissue; format: ADME, organism-based; outline: as §1
Mus musculus [11] = assay: Biodistribution of labeled B72.3-chelator conjugate (DTPA isothiocynates) in Nude mice bearing LS174T tumors, in blood, administered intravenously expressed as % of injected dose of indium-111 per gram of tissue; format: ADME, organism-based; outline: as §1
Mus musculus [12] = assay: Biodistribution of labeled B72.3-chelator conjugate(DTPA isothiocynates) in nude mice bearing LS174T tumors, in kidney, administered intravenously expressed as % of injected dose of indium-111 per gram of tissue; format: ADME, organism-based; outline: as §1
Mus musculus [13] = assay: Biodistribution of labeled B72.3-chelator conjugate(DTPA amide) in nude mice bearing LS174T tumors, in kidney, administered intravenously expressed as % of injected dose of indium-111 per gram of tissue; format: ADME, organism-based
Mus musculus [14] = assay: Biodistribution of labeled B72.3-chelator conjugate (DTPA amide) in Nude mice bearing LS174T tumors, in blood, administered intravenously expressed as % of injected dose of indium-111 per gram of tissue; format: ADME, organism-based
Mus musculus [15] = assay: Biodistribution of labeled B72.3-chelator conjugate(DTPA amide) in Nude mice bearing LS174T tumors, in blood, administered intravenously expressed as % of injected dose of indium-111 per gram of tissue; format: ADME, organism-based
Mus musculus [16] = assay: Biodistribution of labeled B72.3-chelator conjugate in Nude mice bearing LS174T tumors, in liver, administered intravenously expressed as % of injected dose of indium-111 per gram of tissue
Mus musculus [17] = assay: Biodistribution of labeled B72.3-chelator conjugate(DTPA amide)s in Nude mice bearing LS174T tumors, in lungs, administered intravenously expressed as % of injected dose of indium-111 per gram of tissue; format: ADME, organism-based, Lung
Mus musculus [18] = assay: Biodistribution of labeled B72.3-chelator conjugate(DTPA amide) in Nude mice bearing LS174T tumor (Ag+), administered intravenously expressed as % of injected dose of indium-111 per gram of tissue; format: ADME, organism-based
Mus musculus [19] = assay: Biodistribution of labeled B72.3-chelator conjugate (DTPA amide) in Nude mice bearing LS174T tumor (Ag+), administered intravenously expressed as % of injected dose of indium-111 per gram of tissue; format: ADME, organism-based
Mus musculus [20] = assay: Biodistribution of labeled B72.3-chelator conjugate(DTPA amide) in Nude mice bearing LS174T tumors, in spleen, administered intravenously expressed as % of injected dose of indium-111 per gram of tissue; format: ADME, organism-based
Mus musculus [21] = assay: Biodistribution of labeled B72.3-chelator conjugate(DTPA amide) in Nude mice bearing LS174T tumor (Ag-), administered intravenously expressed as % of injected dose of indium-111 per gram of tissue; format: ADME, organism-based

Compound | Biodistribution (Mus musculus [13]) | Biodistribution (Mus musculus [15]) [%] | Biodistribution (Mus musculus [16]) | Biodistribution (Mus musculus [17]) | Biodistribution (Mus musculus [19]) [%] | Biodistribution (Mus musculus [20]) | Biodistribution (Mus musculus [21]) [%] | also measured
Nc1ccc(CC(CN(CC(=O)O)CC(=O)O)N(CC(=O)O)CC(=O)O)cc1 (stereo not given) |  |  |  |  |  |  |  | Biodistribution (Mus musculus [1]): 20.82%; Biodistribution (Mus musculus [2]): 11.68%; Biodistribution (Mus musculus [3]): 16.91%; Biodistribution (Mus musculus [4]): 9.19%; Biodistribution (Mus musculus [5]): 14.26%; Biodistribution (Mus musculus [6]): 19.82%
Nc1ccc(CC(CN(CCN(CC(=O)O)CC(=O)O)CC(=O)O)N(CC(=O)O)CC(=O)O)cc1 (stereo not given) |  |  |  |  |  |  |  | Biodistribution (Mus musculus [7]): 9.94%; Biodistribution (Mus musculus [8]): 25.94%; Biodistribution (Mus musculus [9]): 5.03%; Biodistribution (Mus musculus [10]): 9.09%; Biodistribution (Mus musculus [11]): 18.37%; Biodistribution (Mus musculus [12]): 8.99%
O=C(O)CN(CCN(CC(=O)O)CC(=O)O)CCN(CC(=O)O)CC(=O)O [PENTETIC ACID] | 17.14% and 12.64% | 10.67 | 17.2% and 19.39% | 6.3% and 6.15% | 18.97 | 9.14% and 12.12% | 6.23 | Biodistribution (Mus musculus [14]): 11.23%; Biodistribution (Mus musculus [18]): 42.22%
O=C(O)CN(CCN(CC(=O)O)C(Cc1ccc(N=C=S)cc1)C(=O)O)CC(=O)O (stereo not given) | 5.9% | 12.1 | 6.1% | 5.5% | 21.1 | 3.9% | 5.2 | 
O=C(O)CN(CCN(CC(=O)O)CC(=O)O)CCN(CC(=O)O)C(Cc1ccc(N=C=S)cc1)C(=O)O (stereo not given) | 2.3% | 8.9 | 6.9% | 4.1% | 19.5 | 4% | 4.1 | 
